Activity calls are given as the source filed them. The rule behind the calls is not given here.

Data set [1] is described as follows: Volume of distribution in dog at 1 mg/kg, iv or 1 mg/kg, po. The data set is classed as ADME, organism-based, Canis lupus familiaris. As to conditions: in vivo, read-out: Vdss. In outline: (§1)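 Pharmacokinetics in rat, dog or rhesus after 1 mg/kg iv and 1 mg/kg po dosing. Plasma clearance (mL/min/kg), half-life (h), volume of distribution (L/kg) and oral bioavailability (%) were derived.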

The nature of data set [2]: Volume of distribution in rhesus at 1 mg/kg, iv or 1 mg/kg, po. The data set is classed as ADME, organism-based, Macaca mulatta. As to conditions: rhesus monkey, in vivo, read-out: Vdss. In outline: as §1
Data set [3] concerns Rattus norvegicus. Put plainly: Activity in rat elevated plus maze assay at 1 mg/kg, po. The data set is classed as functional, organism-based. The arrangement: dose 1 mg/kg. The essentials: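 Rats given test compound orally 30 min before a 5 min elevated plus maze session; vehicle 0.5% methyl cellulose po. Read-out is time on open arms as percentage of total time. n = 18 per group. Significance versus vehicle at p < 0.05.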

For data set [4], the target named is GABA-A receptor; alpha-5/beta-3/gamma-2 (Homo sapiens) (UniProt P18507+P28472+P31644). Put plainly: Efficacy against recombinant human GABAA alpha-5 receptor plus beta3gamma2 expressed in L(tk-) cells by whole cell patch clamp method relative to chlordiazepoxide. It is filed as functional, cell-based. In outline: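 Whole-cell patch clamp on L(tk-) cells stably expressing human alpha subunit plus beta3gamma2. GABA applied at an EC20-equivalent concentration. Modulation of that current measured across increasing test-compound concentrations. Efficacy is expressed relative to the maximal response to the full agonist chlordiazepoxide, set at 1.00.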

In data set [5] the target is T1, GABA-A receptor; alpha-5/beta-3/gamma-2 (Homo sapiens, UniProt P18507+P28472+P31644).
T1 sequence (P18507 whole entry): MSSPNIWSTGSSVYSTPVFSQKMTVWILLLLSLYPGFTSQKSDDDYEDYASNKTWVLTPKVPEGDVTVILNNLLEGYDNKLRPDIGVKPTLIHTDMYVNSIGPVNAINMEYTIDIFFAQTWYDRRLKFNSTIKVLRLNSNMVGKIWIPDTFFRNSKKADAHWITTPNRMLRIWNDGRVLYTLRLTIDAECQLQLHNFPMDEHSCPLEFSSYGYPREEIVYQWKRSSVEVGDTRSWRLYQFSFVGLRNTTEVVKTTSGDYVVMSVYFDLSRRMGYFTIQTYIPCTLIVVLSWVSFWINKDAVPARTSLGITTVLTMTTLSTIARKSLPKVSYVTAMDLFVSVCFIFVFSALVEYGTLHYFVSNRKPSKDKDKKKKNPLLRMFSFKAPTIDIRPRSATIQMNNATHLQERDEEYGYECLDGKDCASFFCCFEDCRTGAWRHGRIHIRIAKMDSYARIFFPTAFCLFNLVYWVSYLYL
T1 sequence (P28472 whole entry): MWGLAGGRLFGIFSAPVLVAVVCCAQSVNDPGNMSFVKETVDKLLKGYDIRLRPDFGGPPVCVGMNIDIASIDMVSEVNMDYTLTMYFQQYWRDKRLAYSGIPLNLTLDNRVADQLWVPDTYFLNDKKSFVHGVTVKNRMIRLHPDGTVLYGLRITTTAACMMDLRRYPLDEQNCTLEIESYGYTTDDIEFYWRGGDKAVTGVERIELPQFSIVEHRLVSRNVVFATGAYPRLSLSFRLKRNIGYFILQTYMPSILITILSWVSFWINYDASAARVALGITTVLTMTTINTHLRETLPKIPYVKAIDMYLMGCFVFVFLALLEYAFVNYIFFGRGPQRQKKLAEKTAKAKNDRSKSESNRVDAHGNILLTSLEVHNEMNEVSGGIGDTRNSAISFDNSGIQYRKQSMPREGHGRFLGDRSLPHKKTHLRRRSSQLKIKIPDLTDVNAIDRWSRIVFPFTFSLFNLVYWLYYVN
T1 sequence (P31644 whole entry): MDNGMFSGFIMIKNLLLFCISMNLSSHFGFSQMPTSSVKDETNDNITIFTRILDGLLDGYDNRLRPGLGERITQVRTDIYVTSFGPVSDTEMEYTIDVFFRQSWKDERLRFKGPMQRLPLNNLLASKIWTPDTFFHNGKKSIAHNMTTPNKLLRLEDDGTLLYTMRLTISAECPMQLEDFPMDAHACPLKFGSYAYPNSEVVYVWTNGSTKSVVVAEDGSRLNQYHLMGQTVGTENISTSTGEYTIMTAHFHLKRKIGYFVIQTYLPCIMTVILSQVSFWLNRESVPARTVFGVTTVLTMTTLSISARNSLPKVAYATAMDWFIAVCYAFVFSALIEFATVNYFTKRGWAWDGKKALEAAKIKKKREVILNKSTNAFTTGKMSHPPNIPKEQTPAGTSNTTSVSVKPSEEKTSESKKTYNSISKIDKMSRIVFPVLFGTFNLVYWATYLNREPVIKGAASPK
Put plainly: Displacement of [3H] Ro15-1788 from recombinant human GABAA alpha-5 receptor plus beta3gamma2 expressed in L(tk-) cells. The data set is classed as cell-based. In outline:
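Inhibition of [3H]Ro15-1788 binding to human recombinant GABAA receptors stably expressed in L(tk-) cells, alpha subunit combined with beta3 and gamma2. Six to eight test concentrations spaced in half-log units. Ki reported as geometric mean of n = 2-12.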

Data set [6] relates to Mus musculus. Put plainly: Impairment in mouse rotarod assay upto 10 mg/kg, po. It is filed as functional, organism-based. Set-up: dose 10 mg/kg. In outline: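 Mouse rotarod test for sedation or myorelaxation after oral dosing up to 10 mg/kg. n = 8 per group. Significance versus vehicle at p < 0.05.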

As to `CC(C)(O)c1cnn2c(-c3ccc(F)c(-c4c(F)cccc4C#N)c3)cnc2n1`, the Vd in data set [1] was found to be 1.9 L/kg; in data set [2], 2.1 L/kg. Also, the outcome in data set [3] was Active. Besides, in data set [4], the Efficacy turned out to be 0.37%. In addition, the Ki in data set [5] stood at 1.1 nM. For the same compound, in data set [6], the result was inactive.

(Values after ChEMBL document CHEMBL1149444, “Discovery of imidazo[1,2-b][1,2,4]triazines as GABA(A) alpha2/3 subtype selective agonists for the treatment of anxiety” (J Med Chem, 2006).)
